Reference: ChEMBL document CHEMBL1629689, “Cross-resistance to nitro drugs and implications for treatment of human African trypanosomiasis” (Antimicrob Agents Chemother, 2010)
Values after ≈ are worked out from the molar mass of the structure shown. Active and inactive are the calls of the source. The calls are words filed in the database; no cut-off is given here.

What was measured:
Trypanosoma brucei [1] = test: Selectivity ratio of EC50 for Trypanosoma brucei NfxR2 to EC50 for Trypanosoma brucei; format: functional
How it was run: (§1)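 Resistance factor taken as EC50 for resistant cells divided by EC50 for wild-type S427 bloodstream T. brucei, both from the same in vitro growth-inhibition assay. EC50 values come from at least three independent experiments.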

Trypanosoma brucei [2] = test: Antimicrobial activity against Trypanosoma brucei NfxR1; format: functional, organism-based
How it was run: (§2)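 T. brucei bloodstream-form single-marker S427 (wild type) and cloned nifurtimox-resistant lines, cultured at 37°C in HMI9-T with 2.5 µg/ml G418. Growth inhibition measured, data corrected for background cell density and expressed as % of untreated cells. EC50 from a two-parameter fit with slope factor. At least three independent experiments; weighted means ± weighted SD.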

Trypanosoma brucei [3] = test: Antimicrobial activity against Trypanosoma brucei; format: functional, organism-based; how it was run: as §2
Trypanosoma brucei [4] = test: Antimicrobial activity against Trypanosoma brucei NfxR2; format: functional, organism-based; how it was run: as §2
Trypanosoma brucei [5] = test: Selectivity ratio of EC50 for Trypanosoma brucei NfxR1 to EC50 for Trypanosoma brucei; format: functional; how it was run: as §1
[6] = Cmax in NMRI mouse at 200 mg/kg, po after 15 mins; format: ADME, organism-based; set-up: dose 200 mg/kg, route oral; conditions: in vivo
How it was run: (§3)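 Single oral dose of 200 mg/kg to NMRI mice, vehicle 10% DMSO in peanut oil. Tail-vein blood (10 µl) taken into water at 0.25, 0.5, 1, 2, 4, 6 and 8 h. Samples extracted by acetonitrile protein precipitation with internal standard. Parent and sulfoxide and sulfone metabolites measured by UPLC-MS/MS (positive ESI, MRM). Triplicate measurements.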

[7] = Fraction unbound in plasma of NMRI mouse at 200 mg/kg, po; format: ADME, organism-based; set-up: dose 200 mg/kg, route oral
Blood [8] = test: Metabolic stability in blood of NMRI mouse assessed as accumulation of sulfoxide metabolite at 200 mg/kg, po measured after 2 hrs; format: ADME, organism-based; set-up: dose 200 mg/kg, route oral; conditions: in vivo; how it was run: as §3
Trypanosoma brucei [9] = test: Antimicrobial activity against Trypanosoma brucei wild type
Trypanosoma brucei [10] = test: Antimicrobial activity against wild type Trypanosoma brucei infected in dosed NMRI administered QD for 3 days measured on day 6 by neubuaer hemocytometry
Trypanosoma brucei [11] = test: Antimicrobial activity against wild type Trypanosoma brucei infected NMRI assessed as cure rate at 50 mg/kg, QD for 3 days measured on day 6 by neubuaer hemocytometry
Trypanosoma brucei [12] = test: Antimicrobial activity against Trypanosoma brucei NfxR1 infected in mouse assessed as decrease in parasitemia level at 200 mg/kg, QD for 3 days measured on day 60 by neubuaer hemocytometry
Trypanosoma brucei [13] = test: Antimicrobial activity against Trypanosoma brucei NfxR1 infected in dosed NMRI administered QD for 3 days measured on day 6 by neubuaer hemocytometry
Blood [14] = test: Metabolic stability in blood of NMRI mouse assessed as accumulation of sulfone metabolite at 200 mg/kg, po measured after 8 hrs; conditions: in vivo
Trypanosoma brucei [15] = test: Antimicrobial activity against Trypanosoma brucei wild type; remark: listed apart in the source
Trypanosoma brucei [16] = test: animal or person; conditions: in Mus musculus, ip, 96 h
[17] = test system: Trypanosoma brucei gambiense; test: Antimicrobial activity against Trypanosoma brucei gambiense
Trypanosoma brucei [18] = conditions: NfxR1, 100 mg/kg

SMILES	Ratio EC50 (Trypanosoma brucei [1])	EC50 (Trypanosoma brucei [2]) [µM]	EC50 (Trypanosoma brucei [3]) [µM]	EC50 (Trypanosoma brucei [4]) [µM]	Ratio EC50 (Trypanosoma brucei [5])	also measured
NC(=O)c1cc(N2CC2)c([N+](=O)[O-])cc1[N+](=O)[O-] [TRETAZICAR]	19	8	0.54	10.2	15	–
NCCCC(N)(C(=O)O)C(F)F (configuration not stated) [EFLORNITHINE]	1	11.9	16.4	11.5	1	–
NC(=O)N/N=C/c1ccc([N+](=O)[O-])o1 [NITROFURAZONE]	12	3.7	0.31	3.7	12	–
Cc1ncc([N+](=O)[O-])n1CCO [METRONIDAZOLE]	–	> 500	> 500	> 500	–	–
CSc1ccc(OCc2ncc([N+](=O)[O-])n2C)cc1 [FEXINIDAZOLE]	–	–	–	–	–	Cmax [6]: 961 ng/mL; fraction unbound [7]: 0.147; Stability (Blood [8]): 40000 ng/mL; MIC (Trypanosoma brucei [9]): 17.7 µM (≈ 4.94 µg/mL); ED50 (Trypanosoma brucei [10]): 21 mg/kg; Activity (Trypanosoma brucei [11]): 100%; inhibition (Trypanosoma brucei [12]): inactive; ED50 (Trypanosoma brucei [13]): 171 mg/kg
Cn1c([N+](=O)[O-])cnc1COc1ccc(S(C)(=O)=O)cc1 [FEXINIDAZOLE SULFONE]	15	9.6	0.62	9.5	15	Stability (Blood [14]): 55000 ng/mL
O=C(Cn1ccnc1[N+](=O)[O-])NCc1ccccc1 [BENZNIDAZOLE]	5	154	30	155	5	–
CC1CS(=O)(=O)CCN1/N=C/c1ccc([N+](=O)[O-])o1 (configuration not stated) [NIFURTIMOX]	–	–	–	–	–	MIC (Trypanosoma brucei [15]): 15.2 µM (≈ 4.37 µg/mL); ED50 (Trypanosoma brucei [16]): 36.7 mg/kg; ED99 (Trypanosoma brucei [16]): 128 mg/kg; EC50 [17]: 0.26 µM; inhibition (Trypanosoma brucei [18]): inactive
O=[N+]([O-])c1cn2c(n1)OC[C@@H](OCc1ccc(OC(F)(F)F)cc1)C2 [PRETOMANID]	1	30.5	37.8	30.8	1	–
Cn1c([N+](=O)[O-])cnc1COc1ccc([S+](C)[O-])cc1 (configuration not stated) [FEXINIDAZOLE SULFOXIDE]	15	18.4	1.4	21	13	–
N=C(N)c1ccc(OCCCCCOc2ccc(C(=N)N)cc2)cc1 [PENTAMIDINE]	2	0.0026	0.00095	0.0017	3	–
